Experimental findings from ChEMBL document CHEMBL4038281, “Competitive protein tyrosine phosphatase 1B (PTP1B) inhibitors, prenylated caged xanthones from Garcinia hanburyi and their inhibitory mechanism” (Bioorg Med Chem, 2017) are described below.

Assay [1] addresses T1, Tyrosine-protein phosphatase non-receptor type 1 (Homo sapiens) (UniProt P18031).
T1 sequence (whole entry): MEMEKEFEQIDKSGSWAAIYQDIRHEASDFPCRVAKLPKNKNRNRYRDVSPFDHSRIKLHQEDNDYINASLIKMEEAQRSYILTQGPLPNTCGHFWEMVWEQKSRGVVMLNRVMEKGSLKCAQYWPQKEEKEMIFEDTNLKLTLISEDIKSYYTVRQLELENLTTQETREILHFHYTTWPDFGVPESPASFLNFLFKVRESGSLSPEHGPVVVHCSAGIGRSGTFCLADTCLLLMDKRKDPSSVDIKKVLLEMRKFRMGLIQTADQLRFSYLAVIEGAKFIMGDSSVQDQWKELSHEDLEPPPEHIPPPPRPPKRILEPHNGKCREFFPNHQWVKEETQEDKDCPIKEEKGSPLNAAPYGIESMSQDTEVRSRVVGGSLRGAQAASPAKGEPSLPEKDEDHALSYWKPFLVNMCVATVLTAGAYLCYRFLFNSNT
The assay can be described thus: Inhibition of recombinant human PTP1B (1 to 322 residues) expressed in Escherichia coli using pNPP as substrate incubated for 10 mins measured for 30 mins by spectrometric analysis. Summed up:
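Enzyme (1 mg/mL stock) was mixed with sample in DMSO and 4 mM pNPP stock in 25 mM Tris-HCl pH 7.5, 1 mM EDTA, 2 mM b-mercaptoethanol and 1 mM DTT.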

The target of assay [2] is T1, Tyrosine-protein phosphatase non-receptor type 1 (Homo sapiens). The assay can be described thus: Competitive inhibition of recombinant human PTP1B (1 to 322 residues) expressed in Escherichia coli at 99.4 to 397.8 uM using pNPP as substrate by Line-weaver burk plot method. Summed up:
(§1)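 Kinetics with pNPP substrate in 25 mM Tris-HCl (pH 7.5), 1 mM EDTA, 2 mM b-mercaptoethanol, 1 mM DTT, 37 °C. Initial velocities were recorded at several substrate and inhibitor concentrations and read at 405 nm. Vmax and Km came from Lineweaver-Burk plots, and the Kik/Kiv ratio was calculated per Yang et al.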

For assay [3] the target is unchanged. As to conditions: 457.3 to 1829.3 uM.
Assay [4] has the same target. Nature of the assay: Competitive inhibition of recombinant human PTP1B (1 to 322 residues) expressed in Escherichia coli at 52.6 to 210.6 uM using pNPP as substrate by Line-weaver burk plot method. Summed up: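 PTP1B activity was followed by pNPP hydrolysis at 405 nm in 25 mM Tris-HCl pH 7.5 with 1 mM EDTA, 2 mM b-mercaptoethanol and 1 mM DTT, at 37 °C, with compound added in DMSO. Initial velocities were taken across substrate and inhibitor concentrations. Km and Vmax came from Lineweaver-Burk plots, with Dixon plots also used, and the Kik/Kiv ratio was calculated after Yang et al.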

Assay [5] shares this target. Particulars: 11.7 to 47.1 uM.
The target is the same in assay [6]. As to conditions: 49.5 to 198.1 uM.
Assay [7] has the same target. Nature of the assay: Competitive inhibition of recombinant human PTP1B (1 to 322 residues) expressed in Escherichia coli at 11.8 to 47.2 uM using pNPP as substrate by Line-weaver burk plot method. Summed up:
as §1

Assay [8] has the same target. As to conditions: 12.4 to 49.6 uM.
Assay [9] has the same target. Particulars: 0.47 uM.

The source made the active and inactive calls. The rule behind the calls is not given here.

As for `COC1=C2C(=O)c3c(O)c4c(c(CC=C(C)C)c3O[C@@]23[C@H]2C[C@@H]1C(=O)[C@]3(CC=C(C)C)OC2(C)C)O[C@](C)(CCC=C(C)C)C=C4`, the inhibition result in [1] is “Dose-dependent effect”. Further, in assay [2], the inhibition entry is “Active”.

For the compound `CC(C)=CCc1c2c(c(O)c3c1O[C@]14C(=C[C@@H]5C[C@H]1C(C)(C)O[C@@]4(/C=C(/C)CO)C5=O)C3=O)C=CC(C)(C)O2`, the inhibition result in assay [1] is “Dose-dependent effect”. Besides, the inhibition result in assay [3] is “Active”.

On to `CO[C@@H]1C2C(=O)c3c(O)c4c(c(CC=C(C)C)c3O[C@@]23[C@H]2C[C@@H]1C(=O)[C@]3(C/C=C(/C)C(=O)O)OC2(C)C)OC(C)(C)C=C4` (stereo not given in full), for which the inhibition result in [1] is “Dose-dependent effect”. The inhibition result in assay [4] was “Active”.

For `CO[C@@H]1C2C(=O)c3c(O)c(C/C=C(\C)CCC=C(C)C)c(O)c(CC=C(C)C)c3O[C@@]23[C@H]2C[C@@H]1C(=O)[C@]3(C/C=C(/C)C(=O)O)OC2(C)C` (stereo not given in full), the inhibition result in assay [1] is “Dose-dependent effect”. In assay [5], the inhibition entry was “Active”.

As for `CC(C)=CCC/C(C)=C/Cc1c(O)c(CC=C(C)C)c2c(c1O)C(=O)C1=C[C@@H]3C[C@H]4C(C)(C)O[C@@](C/C=C(/C)C(=O)O)(C3=O)[C@@]14O2`, the inhibition entry in [1] was “Dose-dependent effect”. In assay [6], the inhibition entry was “Active”.

For the compound `CO[C@@H]1C2C(=O)c3c(O)c4c(c(CC=C(C)C)c3O[C@@]23[C@H]2C[C@@H]1C(=O)[C@]3(C/C=C(/C)C(=O)O)OC2(C)C)O[C@](C)(CCC=C(C)C)C=C4` (stereo not given in full), in assay [1], the inhibition result was “Dose-dependent effect”. The inhibition result in assay [7] is “Active”.

On to `CC(C)=CCC[C@]1(C)C=Cc2c(O)c3c(c(CC=C(C)C)c2O1)O[C@]12C(=C[C@@H]4C[C@H]1C(C)(C)O[C@@]2(C/C=C(/C)C(=O)O)C4=O)C3=O`, for which the inhibition entry in assay [1] was “Dose-dependent effect”. The inhibition result in assay [8] is “Active”. For the same compound, the TDI result in [9] is “Active”.
